PostGolgi ctrl – growth inhibition of yeast control strain, primary screen, counter-screen for post-Golgi transport modulator project; efflux-deficient yeast background strain, growth absorbance A615, 16 h; inhibition, % at 10 µM; 5% of 98,000 active
tolC growth inh – growth inhibitors of E. coli tolC mutant, primary screen, strain BW25113 ΔtolC::kan, 384-well. OD615. growth inhibition, % at 10 µM (by protocol). 2.2% of 65,000 active. AID 573, 2007;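 active = growth inhibition at or above a cutoff equal to the mean over every tested compound plus 3 SD, cut at about 60% in these data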;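 also: growth measured after 20 h incubation at 37 °C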
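Test system: tolC-deleted E. coli BW25113 | Medium: LB with kanamycin 50 µg/mL | Compound dosing: Single concentration, 10 µM final per compound | Schedule: 37 °C, 20 h exposure | Measured by: OD at 615 nm | Evaluation: Percent growth inhibition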
Cav3 T inh – Cav3.2 calcium influx blockers – cell-based, Fluo-4 calcium fluorescence, FDSS, MLSMR library, primary screen. Voltage-dependent T-type calcium channel subunit alpha-1H (Homo sapiens), O95180. 4% of 100,000 active. Cav3.2-expressing cells; active compounds read low. B-score at 10 µM;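 active = single-dose well whose peak fluorescence ratio is a statistical outlier from its plate by either plate-standardised score or position-corrected B-score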
E coli WT exp – growth inhibitors of wild-type E. coli, primary screen, strain BW25113, expanded library, OD600 | OD600 absorbance | growth inhibition, % at 100 µM | 0.15% of 98,000 active | AID 710, 2007;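 active = growth inhibition above about 50% at one test dose, limit read from the data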;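 also: growth measured after 20 h incubation at 37 °C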
PostGolgi yeast – phenotypic screen on post-Golgi transport, primary screen; inhibition, % at 10 µM; post-Golgi transport phenotypic cell assay; 0.9% of 98,000 active;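 also: yeast cells grown in 1536-well plates; yeast grown about 18 h at 30C before absorbance read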
Active calls of the source: *; x = no result shown. Sampled rows, rich in hits. Any-hit rate of the full collection: about 8.4%. Rule as the data show it, unless noted: active = inhibition above about 30%; inactive = the rest.

SMILES | PostGolgi ctrl | tolC growth inh | Cav3 T inh | E coli WT exp | PostGolgi yeast
COC(=O)CN1C(=O)[C@@H]2[C@H](C1=O)[C@@H]1CC(C(=O)OC)=C[C@@H](C(=O)OC)[C@@H]3C1=C(C(=O)[C@@]3(C)NC(=O)c1ccccc1)[C@@H]2C | x | x | -1.3 | x | x
Cc1c(C(=O)N2CCCC2)oc2c1-c1[nH]ncc1CC2 | x | -3 | 0.37 | x | x
CCCCc1cc(=O)oc2cc(OCC(=O)N(CC)CC)ccc12 | -1 | 5 | 0.75 | -1 | -3
CCOC(=O)Cn1cc(C=O)c2ccccc21 | 1 | x | 1.1 | 5 | 42*
COCCNC(=O)c1cnn2c1NC(c1ccco1)CC2C(F)(F)F (stereo not drawn) | x | x | -0.28 | x | x
CCCc1nnc(NC(=O)c2c(O)c3cccc4c3n(c2=O)CCC4)s1 | x | 10 | -0.76 | x | x
COc1ccc(-c2cc(=O)c3ccccc3o2)cc1 | x | x | -0.63 | x | x
O=C(CCC(=O)OCC(=O)c1ccc(Br)cc1)NC1CCCCC1 | 37* | x | -0.88 | -5 | -4
Cc1cc(=O)oc2ccc(OCC(=O)N(Cc3ccc(F)cc3)Cc3ccco3)cc12 | 44* | 42 | -5.1* | -17 | -4
O=C(Nc1ccccc1-c1ccccc1)c1ccc(Br)o1 | 35* | x | -3.9* | -7 | -2
O=C1c2ccccc2CCC12N=NCC2c1ccccc1 (stereo not drawn) | 15 | x | -0.6 | 8 | 2
COC(=O)c1cc(=O)n(Cc2cccs2)c(=Nc2ccc(F)cc2)s1 | x | x | -1.8 | x | x
CCOC(=O)C1=C(C)N(CCCC(=O)O)C(=O)NC1c1ccccc1OS(=O)(=O)c1ccccc1[N+](=O)[O-] (stereo not drawn) | x | x | 1.6 | x | x
COC(=O)C1=C(C)N(CCc2ccc(OC)c(OC)c2)C(=O)/C1=C\N(C)C | -2 | x | -0.81 | -8 | -1
CC(C)C(CCNC(=O)CC(Cc1ccccc1)c1ccco1)c1ccco1 (stereo not drawn) | 0 | x | -6.8* | 0 | 2
CCOC(=O)N1CCN(S(=O)(=O)c2cc(Br)cc3c2N(C(=O)CC)CC3)CC1 | 1 | 6 | -0.15 | -2 | 20
Cc1cc(C)c2c(n1)nn1c(C3CC3)cc(C(F)(F)F)nc21 | x | -15 | -0.86 | x | x
COc1ccc(-n2c(Cc3cccn3C)nnc2SCC(=O)Nc2ccccc2)cc1 | 5 | 3 | -13* | -6 | 4
COc1ccc(/C=C/C(=O)c2ccccc2O)cc1 | x | x | -0.67 | x | x
CC1=NNC(=O)/C1=C\c1cn(-c2ccccc2)nc1-c1ccc(Cl)cc1 | 98* | x | -0.094 | -4 | 109*
CCCS(=O)(=O)N1CCCC(C(=O)NCCN(CC)CC)C1 (stereo not drawn) | 33* | -32 | 0.88 | -1 | 5
COc1ccc(N2CCN(C(=O)CCCn3c(=S)[nH]c4cc5c(cc4c3=O)OCO5)CC2)cc1 | 0 | -7 | 0.075 | -8 | 0
CC(C)(C)n1nnnc1C(c1cccnc1)N1CCN(C(=O)c2ccco2)CC1 (stereo not drawn) | -1 | 2 | 0.23 | 3 | 4
CCOC(=O)C(=Cc1ccc(OCc2ccc([N+](=O)[O-])cc2)c(OC)c1)C(=O)OCC | 43* | x | -0.11 | -2 | -4
CCOC(=O)c1ccccc1NC(=O)c1nc2nccc(C)n2n1 | 40* | x | 1 | 0 | 3
SMILES | PostGolgi ctrl | tolC growth inh | Cav3 T inh | E coli WT exp | PostGolgi yeast
c1coc(CN(Cc2cccs2)Cc2nnnn2C2CCCCC2)c1 | 25 | 95* | -0.52 | 2 | -4
O=C(CSc1nn(-c2ccccc2)c(=S)s1)Nn1cnnc1 | 35* | -1 | -0.6 | 3 | -7
CC1(c2ccccc2)CC2CC(c3ccccc3)N1O2 (stereo not drawn) | 10 | x | -0.39 | 9 | -1
CCN(CC)c1nc(N)c2c(N)nc3c(c2c1C#N)CC(c1ccccc1)O3 (stereo not drawn) | 11 | 76* | -3.4 | -4 | 5
Cc1ccc(-n2nnnc2SCCNS(=O)(=O)c2ccccc2)cc1C | 15 | 50 | -3.4 | -25 | -11
CCNc1nc2c(c(=O)n(C)c(=O)n2C)n1Cc1ccc(Cl)cc1 | x | 4 | x | x | x
COCc1nnc(NC(=O)c2ccc(S(=O)(=O)N3CCCCCC3)cc2)o1 | 10 | 74* | -0.36 | 4 | -5
CN1C(=O)S/C(=C/c2cccnc2)C1=O | 21 | x | 2.2 | -2 | 11
COCCN(C(=O)Nc1ccccc1)c1ccccc1C | 4 | 2 | 0.53 | -6 | 10
CCn1c2ccccc2c2cc(/C=N/n3cnnc3)ccc21 | 42* | 40 | 1.6 | -6 | 10
O=C(CSc1nnc2c3cc(F)ccc3nc(-c3ccccc3)n12)N1CCOCC1 | x | -9 | x | x | x
CCCN(CCC)C(=O)CC(c1ccccc1)c1ccc(C)cc1O (stereo not drawn) | 17 | x | -5.7* | 5 | 5
COC(=O)c1c(NC(NC(=O)C(C)(C)C)C(Cl)(Cl)Cl)sc2c1CCC2 (stereo not drawn) | 51* | x | -0.15 | 0 | -2
COc1ccc(CCC(=O)Nc2nc3c(s2)CN(C)CC3)cc1OC | 14 | -11 | 0.79 | -1 | -7
O=C(c1n[nH]c(=O)c2ccccc12)N1CCN(c2ccccc2Cl)CC1 | 50* | 7 | -1.5 | -5 | -2
